Source: PubChem BioAssay
CaV13 ICDI inh – Primary screen for inhibitors of IQ motif and Ca2+-dependent inactivation inhibitor domain binding in CACNA1D, Förster resonance energy transfer in living cells, …; 340,000 compounds, 0.098% hits; HEK cells, CFP/YFP FRET ICDI-IQ, plate reader, 10 min; percent FRET-ratio fall versus neutral wells; inhibition, % at 12.3 µM;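 active = mean replicate inhibition of at least 30% and at least 1% of replicates passing that level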;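 also: 0% = median of the neutral control wells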
Efflux pump inh – antifungal efflux pump inhibition, Nile Red retention; S. cerevisiae Candida pump triplex; inhibition, % at 10 µM; 330,000 compounds, 0.44% hits; AID 485275;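 active = plate passing quality check with inhibition over a set limit, or well fluorescence over plate mean plus 4 SD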;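 also: Nile Red retained in pooled yeast measured as flow cytometry median fluorescence; 0% = buffer negative control and 100% = Enniatin B positive control; higher means more Nile Red kept so more efflux inhibition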
SR-BI DiI-HDL act – enhances SR-BI lipid uptake from DiI-HDL | 320,000 compounds, 0.096% hits | CHO ldlA[mSR-BI] cells, DiI-HDL uptake fluorescence, 3 h; 100 = double the neutral-control signal | AID 504775 | activation, % at 12.5 µM;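 active = mean replicate activation of at least 60% and every replicate at or above 60%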;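 also: 0% = median plate neutral-control signal and 100% = twice that signal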
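System: CHO ldlA[mSR-BI] cells / Medium: HEPES-buffered (25 mM, pH 7.4) F12 plus 0.5% BSA / Probe or stimulus: labelled HDL, 10 µg/mL / Doses: single compound concentration, delivered by pin transfer / Schedule: 3 h, 37 °C / Measured by: DiI fluorescence, bottom read / Measure: cell-associated DiI fluorescence as measure of HDL uptake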
SR-BI DiI inh – blocks mouse SR-BI lipid uptake from DiI-HDL; Q61009; ldlA[mSR-BI] CHO cells, DiI-HDL uptake fluorescence, 3 h; inhibition, % at 12.5 µM; 320,000 compounds, 0.96% hits;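 active = mean replicate inhibition of at least 70% and a set share of replicates each scoring 70 or more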;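 also: 0% = median of neutral control wells and 100% = median of positive control wells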
Target sequence (Q61009 whole entry, looked up): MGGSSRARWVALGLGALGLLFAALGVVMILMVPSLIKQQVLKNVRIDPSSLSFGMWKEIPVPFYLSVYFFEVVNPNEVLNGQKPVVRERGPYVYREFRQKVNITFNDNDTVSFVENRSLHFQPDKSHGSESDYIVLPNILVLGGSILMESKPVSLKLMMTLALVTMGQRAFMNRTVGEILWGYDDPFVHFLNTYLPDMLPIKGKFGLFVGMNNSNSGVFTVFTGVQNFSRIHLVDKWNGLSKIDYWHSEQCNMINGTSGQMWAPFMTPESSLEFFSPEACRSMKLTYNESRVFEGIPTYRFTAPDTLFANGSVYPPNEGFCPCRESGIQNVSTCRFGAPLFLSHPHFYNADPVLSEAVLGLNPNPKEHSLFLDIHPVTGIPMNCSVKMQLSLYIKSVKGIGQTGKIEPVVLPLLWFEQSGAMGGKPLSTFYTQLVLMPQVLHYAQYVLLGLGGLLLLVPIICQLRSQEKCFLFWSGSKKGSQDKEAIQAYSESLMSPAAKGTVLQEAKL
FN deposition inh – fibronectin deposition inhibition; 350,000 compounds, 0.086% hits; AH1F fibroblasts, Alexa488-fibronectin deposition fluorescence, overnight; inhibition, % at 12.6 µM;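 active = mean inhibition across replicates of 30% or more, regardless of how many single replicates reach that level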;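 also: positive control wells lacked labelled fibronectin entirely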
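test system = AH1F fibroblasts assembling fluorescent fibronectin matrix | quantity = 10000 AH1F cells per well | buffer or medium = DMEM plus 2% serum, read in PBS | doses = single dose, pinned | incubation = 1 h cell attachment, overnight exposure to compound and label | detection = fluorescence at 485 nm excitation, 525 nm emission | read-out basis = inhibition from reduced deposited-fibronectin fluorescence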
Starred values were filed as active, the others as inactive; / = no result given; + = active, no number; ! = not confirmed by another sample. Most compounds without a hit are left out; they make up all but 1.2% or so of the library.

SMILES	CaV13 ICDI inh	Efflux pump inh	SR-BI DiI-HDL act	SR-BI DiI inh	FN deposition inh
COc1ccc(C(=O)N2CCN(C(=O)c3ccc(-c4ccccc4)cc3)CC2)cc1OC	2	0	-45	45	2
CC1CCC(=C(C#N)c2nc(-c3cc4ccccc4oc3=O)cs2)CC1 (configuration not stated)	/	0	-76	76*	/
Fc1ccc(/C=N/c2c(-c3ccc(F)cc3)nc3n2CCS3)cc1	-7	0	-77	77*	/
Cc1ccc(NC2=C(N3CCCCC3)C(=O)c3ccccc3C2=O)cc1	/	0	-73	73*	/
Fc1cccc(NC(=S)NCc2ccc(Cl)cc2)c1	-15	0	-5	5	-8
C[C@@H]1CN([C@H](C)CO)C(=O)c2ccccc2-c2ccccc2CO[C@@H]1CN(C)C(=O)C1CC1	/	/	/	/	-12
CC(=O)c1ccc(NC(=O)C(C)Sc2nnc(C3CC3)n2C2CC2)cc1 (configuration not stated)	-5	0	-76	76*	-3
CN(C)c1ccc(C2CC(=O)OC3=C2C(=O)CC(C)(C)C3)cc1 (configuration not stated)	4	0	68*	-68	22
CCC(=O)/C=C1/Sc2ccccc2N1CC	0	0	-12	12	/
CO[C@H]1CN(C)C(=O)c2ccc(NC(=O)Nc3ccc(Cl)c(Cl)c3)cc2OC[C@H](C)NC[C@@H]1C	/	/	/	/	31*!
CCOc1ccccc1C=NNC(=O)c1cccc2ccccc12	-6	/	-66	66	/
C[C@H]1CN([C@@H](C)CO)C(=O)c2cc(C#CC3CCCC3)cnc2O[C@H]1CN(C)C(=O)Nc1ccccc1	/	/	/	/	-12
CCCNC(=O)C[C@H]1CC[C@@H]2[C@H](COc3ccc(NC(=O)c4cccc(Cl)c4)cc3C(=O)N2C)O1	/	/	/	/	-9
Cc1ccccc1NC(=O)N1CCC(C(=O)c2ccc(F)cc2)CC1	10	0	-64	64	-11
COc1ccccc1NC(=S)NCCc1c[nH]c2ccccc12	/	0	-32	32	/
N#Cc1ccc(-c2cccnc2)nc1SCC(=O)Nc1sc2c(c1C#N)CCC2	-8	0	-76	76*	/
CS(=O)(=O)Nc1ccc2c(c1)[C@@H]1C[C@H](CC(=O)NCC(F)(F)F)O[C@@H](CO)[C@@H]1O2	/	/	/	/	-12
CC(=O)Nc1ccc(-c2cc(-c3ccccc3)nc(-c3ccccc3)n2)cc1	-6	0	-45	45	5
C[C@H](CO)N1C[C@H](C)[C@@H](CN(C)C(=O)Cc2ccccc2)Oc2ncc(C#Cc3ccccc3F)cc2C1=O	/	/	/	/	-1
Cc1ccccc1-c1cnc2c(c1)C(=O)N([C@@H](C)CO)C[C@@H](C)[C@@H](CN(C)CC1CC1)O2	/	/	/	/	-1
OC[C@H]1Nc2ccc(C#Cc3ccc(F)cc3)cc2[C@@H]2[C@H]1CCN2Cc1nccs1	/	/	/	/	-11
O=C(O)CCC(=O)NNC(=O)CCC1CCCCC1	-15	0	18	-18	4
O=C(Nc1cccc(S(=O)(=O)NC2=NCCCCC2)c1)c1cc(-c2ccc(Cl)cc2)nc2ccccc12	-5	0	-45	45	-3
CCN=C1S/C(=C/c2ccc(-c3ccc(F)cc3)o2)C(=O)N1CC	-4	0	-72	72*	0
CCC(=O)N(CCc1ccccc1)Cc1cc2cc3c(cc2[nH]c1=O)OCO3	-3	0	13	-13	-4
SMILES	CaV13 ICDI inh	Efflux pump inh	SR-BI DiI-HDL act	SR-BI DiI inh	FN deposition inh
CC(C)CC#Cc1ccc2c(c1)O[C@@H](CN(C)C)[C@@H](C)CN([C@@H](C)CO)S2(=O)=O	/	/	/	/	8
CC(C)(C)[S@@](=O)N1Cc2cc(C(=O)N[C@@H]3CCN(Cc4ccccc4)C3)nc(-c3cccc(-c4cncnc4)c3)c2[C@H]1CCO	/	/	/	/	7
COc1ccc2nc(SCC(=O)NC3CCCC3)c(C)cc2c1	-7	0	-6	6	7
N=c1oc2cc(O)ccc2cc1C(=O)Nc1ccc(Br)cc1	+	0	-7	7	3
C[C@H](CO)N1C[C@H](C)[C@@H](CN(C)S(=O)(=O)c2cn(C)cn2)Oc2ccc(NC(=O)Nc3cccc4ccccc34)cc2CC1=O	/	/	/	/	2
CCSc1nnc(Cc2cc(=O)[nH]c(=O)[nH]2)n1-c1cc(C)ccc1C	-4	0	-4	4	-9
COC(=O)C[C@H]1CC[C@@H]2[C@H](COC[C@@H](O)CN2S(=O)(=O)c2ccc(F)cc2)O1	/	/	/	/	5
c1ccc(-c2cc(N3CCOCC3)nc(-c3ccccc3)n2)cc1	-5	0	-52	52	10
CCc1ccc(S(=O)(=O)n2c(C)nc3ccccc32)cc1	-4	0	-7	7	0
O=C(N/N=C/c1ccccc1[N+](=O)[O-])c1ccc(COc2ccccc2-c2ccccc2)cc1	-4	0	-77	77*	1
COc1ccc(OC)c(NC(=O)c2cc(-c3cc(C)ccc3O)n[nH]2)c1	-19	0	-76	76*	-2
C=CCc1c(C)nc(-c2ccccc2)nc1Nc1ccccc1O	-4	0	-101	101*	-7
Cc1cc(C)nc(NC(=NCCc2c[nH]c3ccccc23)NC(=O)c2ccco2)n1	-5	0	-71	71*	/
Cc1ccccc1CS(=O)(=O)c1ncc(Cl)c(C(=O)Nc2ccc(F)cc2)n1	-16	0	4	-4	39*
C[C@]12c3[nH]c4ccc(Cl)cc4c3CCN1C(=O)[C@@H](CC(=O)NCc1ccco1)C[C@@H]2C(=O)N1CCCCC1	-8	0	-18	18	34*
COCC(=O)N1[C@H](C#N)[C@@H](c2ccccc2-c2ccccc2F)[C@H]1CO	/	/	/	/	-5
O=C(NN1C(=O)/C(=C/C=C/c2ccco2)SC1=S)c1ccccc1O	-3	2.0*	-32	32	-1
CNC(=O)C[C@H]1CC[C@H]2[C@@H](COc3ccc(NC(=O)C(C)C)cc3C(=O)N2C)O1	/	/	/	/	6
Cc1ccc2c(c1)-c1c(cnn1CC(=O)Nc1ccccc1N1CCN(C)CC1)CO2	46*	0	-3	3	10
O=C(Nc1cnn(Cc2ccccc2)c1)c1cc2nc(-c3ccco3)cc(C(F)(F)F)n2n1	/	0	-71	71*	/
CCCC#Cc1cnc2c(c1)C(=O)N([C@@H](C)CO)C[C@H](C)[C@@H](CN(C)C)O2	/	/	/	/	-7
CCc1cccc(NC(=O)Cn2c(=O)n(CCC(=O)NCC3CCCO3)c(=O)c3cc(OC)c(OC)cc32)c1 (configuration not stated)	-7	-1	379*	-379	-12
O=C(C[C@H]1CC[C@@H](NC(=O)c2ccccc2)[C@@H](CO)O1)NCCc1ccncc1	/	/	/	/	4
N#CC(C(=O)Nc1ccc(Cl)c(Cl)c1)=C1Nc2ccccc2N1	-4	0	-45	45	-14
